Test results published in ChEMBL document CHEMBL3045292, “Synthesis and herbicidal activity of 2-(7-fluoro-3-oxo- 3,4-dihydro-2H-benzo[b][1,4]oxazin-6-yl)isoindoline-1,3-diones” (J Agric Food Chem, 2005).

Tests used:
[1] = Phytotoxicity against Glycine max (soybean) assessed as growth inhibition at 7.5 g/ha post-emergence treatment measured after 15 days by crop-selectivity assay; assay type: organism-based; details: in vivo, read-out: GI
[2] = Phytotoxicity against Brassica rapa subsp. oleifera assessed as growth inhibition at 75 g/ha pre-emergence treatment measured after 15 days by crop-selectivity assay; assay type: organism-based; details: in vivo, read-out: GI
[3] = Phytotoxicity against Brassica rapa subsp. oleifera assessed as growth inhibition at 15 g/ha post-emergence treatment measured after 15 days by crop-selectivity assay; assay type: organism-based; details: in vivo, read-out: GI
[4] = Phytotoxicity against Zea mays (maize) assessed as growth inhibition at 30 g/ha post-emergence treatment measured after 15 days by crop-selectivity assay; assay type: organism-based; details: in vivo, read-out: GI
Method in brief: (§1)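 Compounds were formulated as 100 g/L emulsifiable concentrates, with DMF as solvent and Tween-80 as emulsifier, then diluted in water to the required rate. They were sprayed on pot-grown plants in a greenhouse, in clay soil (pH 6.5, 1.6% organic matter, 37.3% clay, CEC 12.1 cmol/kg). Untreated and DMF-treated plants served as controls. Percent growth inhibition was scored visually 15 days after treatment.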

Amaranthus blitum [5] = test: Herbicidal activity against Amaranthus blitum assessed as weed growth inhibition at 75 g/ha pre-emergence treatment […]; assay type: functional; details: read-out: GI
Method in brief: (§2)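 Pot-grown plants in the greenhouse, in clay soil (pH 6.5, 1.6% organic matter, 37.3% clay, CEC 12.1 cmol/kg). Compound was made up as a 100 g/L emulsified concentrate (DMF, Tween-80), diluted in water and sprayed at 75 g ai/ha. Pre-emergence spraying was 24 h after sowing; post-emergence at two-leaf (dicots) or one-leaf (monocots) stage. Untreated and DMF controls. Percent growth inhibition scored visually 15 days post-treatment.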

Gossypium [6] = test: Phytotoxicity against Gossypium (cotton) assessed as growth inhibition at 75 g/ha pre-emergence treatment measured after 15 days by crop-selectivity assay; assay type: organism-based; details: in vivo, other, 360 h
Gossypium [7] = test: Phytotoxicity against Gossypium (cotton) assessed as growth inhibition at 150 g/ha pre-emergence treatment measured after 15 days by crop-selectivity assay; assay type: organism-based; details: in vivo, other, 360 h
Setaria viridis [8] = test: Herbicidal activity against Setaria viridis (green foxtail) assessed as weed growth inhibition at 75 g/ha post-emergence treatment […]; assay type: functional; details: read-out: GI; method in brief: as §2
Setaria viridis [9] = test: Herbicidal activity against Setaria viridis (green foxtail) assessed as weed growth inhibition at 75 g/ha pre-emergence treatment […]; assay type: functional; details: read-out: GI; method in brief: as §2
[10] = Phytotoxicity against Triticum aestivum (wheat) assessed as growth inhibition at 75 g/ha pre-emergence treatment measured after 15 days by crop-selectivity assay; assay type: organism-based; details: in vivo, read-out: GI; method in brief: as §1
Chenopodium album [11] = test: Herbicidal activity against fat hen Chenopodium album assessed as weed growth inhibition at 75 g/ha pre-emergence treatment […]; assay type: functional; details: read-out: GI; method in brief: as §2
Echinochloa crus-galli = test: Herbicidal activity against Echinochloa crus-galli (barnyard grass) (barnyard grass) assessed as weed growth inhibition at 75 g/ha post-emergence treatment […]; assay type: functional; details: read-out: GI; method in brief: as §2
[12] = Phytotoxicity against Oryza sativa (rice) assessed as growth inhibition at 30 g/ha pre-emergence treatment measured after 15 days by crop-selectivity assay; assay type: organism-based; details: in vivo, read-out: GI
[13] = Phytotoxicity against Gossypium (cotton) assessed as growth inhibition at 7.5 g/ha post-emergence treatment measured after 15 days by crop-selectivity assay; assay type: organism-based; details: in vivo, read-out: GI
Gossypium [14] = test: Phytotoxicity against Gossypium (cotton) assessed as growth inhibition at 30 g/ha pre-emergence treatment measured after 15 days by crop-selectivity assay; assay type: organism-based; details: in vivo, other, 360 h
[15] = Phytotoxicity against Brassica rapa subsp. oleifera assessed as growth inhibition at 7.5 g/ha post-emergence treatment measured after 15 days by crop-selectivity assay; assay type: organism-based; details: in vivo, read-out: GI
Triticum aestivum = test: Phytotoxicity against Triticum aestivum (wheat) assessed as growth inhibition at 7.5 g/ha pre-emergence treatment measured after 15 days by crop-selectivity assay; assay type: organism-based; details: in vivo, other, 360 h; method in brief: as §1
[16] = Phytotoxicity against Zea mays (maize) assessed as growth inhibition at 15 g/ha post-emergence treatment measured after 15 days by crop-selectivity assay; assay type: organism-based; details: in vivo, read-out: GI; method in brief: as §1
Abutilon theophrasti = test: Herbicidal activity against Abutilon theophrasti (velvetleaf) assessed as weed growth inhibition at 75 g/ha pre-emergence treatment […]; assay type: functional; details: read-out: GI; method in brief: as §2
Glycine max [17] = test: Phytotoxicity against Glycine max (soybean) assessed as growth inhibition at 15 g/ha pre-emergence treatment measured after 15 days by crop-selectivity assay; assay type: organism-based; details: in vivo, other, 360 h
Zea mays = test: Phytotoxicity against Zea mays (maize) assessed as growth inhibition at 7.5 g/ha pre-emergence treatment measured after 15 days by crop-selectivity assay; assay type: organism-based; details: in vivo, other, 360 h; method in brief: as §1
[18] = tested on: Brassica rapa subsp. oleifera; test: Phytotoxicity against Brassica rapa subsp. oleifera assessed as growth inhibition at 15 g/ha pre-emergence treatment measured after 15 days by crop-selectivity assay; assay type: organism-based; details: in vivo, other, 360 h
Digitaria sanguinalis [19] = test: Herbicidal activity against crabgrass Digitaria sanguinalis(hairy crabgrass) assessed as weed growth inhibition at 75 g/ha post-emergence treatment […]; assay type: functional; details: read-out: GI; method in brief: as §2
Gossypium [20] = test: Phytotoxicity against Gossypium (cotton) assessed as growth inhibition at 7.5 g/ha pre-emergence treatment measured after 15 days by crop-selectivity assay; assay type: organism-based; details: in vivo, other, 360 h
[21] = Phytotoxicity against Brassica rapa subsp. oleifera assessed as growth inhibition at 30 g/ha pre-emergence treatment measured after 15 days by crop-selectivity assay; assay type: organism-based; details: in vivo, read-out: GI
Glycine max [22] = test: Phytotoxicity against Glycine max (soybean) assessed as growth inhibition at 7.5 g/ha pre-emergence treatment measured after 15 days by crop-selectivity assay; assay type: organism-based; details: in vivo, other, 360 h
[23] = Phytotoxicity against Triticum aestivum (wheat) assessed as growth inhibition at 150 g/ha pre-emergence treatment measured after 15 days by crop-selectivity assay; assay type: organism-based; details: in vivo, read-out: GI
[24] = Phytotoxicity against Gossypium (cotton) assessed as growth inhibition at 15 g/ha post-emergence treatment measured after 15 days by crop-selectivity assay; assay type: organism-based; details: in vivo, read-out: GI
Digitaria sanguinalis [25] = test: Herbicidal activity against crabgrass Digitaria sanguinalis(hairy crabgrass) assessed as weed growth inhibition at 75 g/ha pre-emergence treatment […]; assay type: functional; details: read-out: GI; method in brief: as §2
[26] = tested on: Brassica rapa subsp. oleifera; test: Phytotoxicity against Brassica rapa subsp. oleifera assessed as growth inhibition at 7.5 g/ha pre-emergence treatment measured after 15 days by crop-selectivity assay; assay type: organism-based; details: in vivo, other, 360 h
[27] = Phytotoxicity against Oryza sativa (rice) assessed as growth inhibition at 75 g/ha pre-emergence treatment measured after 15 days by crop-selectivity assay; assay type: organism-based; details: in vivo, read-out: GI
[28] = Phytotoxicity against Oryza sativa (rice) assessed as growth inhibition at 15 g/ha post-emergence treatment measured after 15 days by crop-selectivity assay; assay type: organism-based; details: in vivo, read-out: GI
Glycine max [29] = test: Phytotoxicity against Glycine max (soybean) assessed as growth inhibition at 30 g/ha pre-emergence treatment measured after 15 days by crop-selectivity assay; assay type: organism-based; details: in vivo, other, 360 h
Chenopodium album [30] = test: Herbicidal activity against fat hen Chenopodium album assessed as weed growth inhibition at 75 g/ha post-emergence treatment […]; assay type: functional; details: read-out: GI; method in brief: as §2
Digitaria sanguinalis [31] = test: Herbicidal activity against crabgrass Digitaria sanguinalis(hairy crabgrass) assessed as weed growth inhibition at post-emergence treatment […]; assay type: functional, organism-based; method in brief: as §2
[32] = Phytotoxicity against Oryza sativa (rice) assessed as growth inhibition at 30 g/ha post-emergence treatment measured after 15 days by crop-selectivity assay; assay type: organism-based; details: in vivo, read-out: GI
[33] = Phytotoxicity against Zea mays (maize) assessed as growth inhibition at 7.5 g/ha post-emergence treatment measured after 15 days by crop-selectivity assay; assay type: organism-based; details: in vivo, read-out: GI; method in brief: as §1
[34] = Phytotoxicity against Brassica rapa subsp. oleifera assessed as growth inhibition at 150 g/ha pre-emergence treatment measured after 15 days by crop-selectivity assay; assay type: organism-based; details: in vivo, read-out: GI
Amaranthus blitum [35] = test: Herbicidal activity against Amaranthus blitum assessed as weed growth inhibition at 75 g/ha post-emergence treatment […]; assay type: functional; details: read-out: GI; method in brief: as §2

| Compound | inhibition at 360 h [1] [%] | inhibition at 360 h [2] [%] | inhibition at 360 h [3] [%] | inhibition at 360 h [4] [%] | inhibition of growth at 75 g/ha (Amaranthus blitum [5]) [%] | growth inhibition (GI) (Gossypium [6]) | growth inhibition (GI) (Gossypium [7]) | inhibition of growth at 75 g/ha (Setaria viridis [8]) [%] | inhibition of growth at 75 g/ha (Setaria viridis [9]) [%] | inhibition at 360 h [10] [%] | inhibition of growth at 75 g/ha (Chenopodium album [11]) [%] | inhibition of growth at 75 g/ha (Echinochloa crus-galli) [%] | inhibition at 360 h [12] [%] | inhibition at 360 h [13] [%] | growth inhibition (GI) (Gossypium [14]) | inhibition at 360 h [15] [%] | growth inhibition (GI) (Triticum aestivum) | inhibition at 360 h [16] [%] | inhibition of growth at 75 g/ha (Abutilon theophrasti) [%] | growth inhibition (GI) (Glycine max [17]) | other results |
| --- | --- | --- | --- | --- | --- | --- | --- | --- | --- | --- | --- | --- | --- | --- | --- | --- | --- | --- | --- | --- | --- |
| C#CCN1C(=O)COc2cc(F)c(N3C(=O)c4ccc(F)cc4C3=O)cc21 | > 10 | > 10 | > 10 | > 10 | > 80 | Non-toxic | Non-toxic | > 80 | > 80 | > 10 | > 80 | > 80 | > 10 | > 10 | Non-toxic | > 10 | Non-toxic | 1 | > 80 | Non-toxic | growth inhibition (GI) (Zea mays): Non-toxic; growth inhibition (GI) [18]: Non-toxic; inhibition of growth at 75 g/ha (Digitaria sanguinalis [19]): > 80%; growth inhibition (GI) (Gossypium [20]): Non-toxic; inhibition at 360 h [21]: > 10%; growth inhibition (GI) (Glycine max [22]): Non-toxic; inhibition at 360 h [23]: > 10%; inhibition at 360 h [24]: > 10%; inhibition of growth at 75 g/ha (Digitaria sanguinalis [25]): > 80%; growth inhibition (GI) [26]: Non-toxic; inhibition at 360 h [27]: > 10%; inhibition at 360 h [28]: > 10%; growth inhibition (GI) (Glycine max [29]): Non-toxic; inhibition of growth at 75 g/ha (Chenopodium album [30]): > 80%; IC50 (Digitaria sanguinalis [31]): 4.8 g/ha; inhibition at 360 h [32]: > 10%; inhibition at 360 h [33]: 1%; inhibition at 360 h [34]: > 10%; inhibition of growth at 75 g/ha (Amaranthus blitum [35]): > 80% |
| C#CCN1C(=O)COc2cc(F)c(N3C(=O)C4=C(CCCC4)C3=O)cc21 [FLUMIOXAZIN] | > 10 | > 10 | > 10 | > 10 | > 80 | Non-toxic | Non-toxic | > 80 | > 80 | > 10 | > 80 | > 80 | > 10 | > 10 | Non-toxic | > 10 | Non-toxic | > 10 | > 80 | Non-toxic | growth inhibition (GI) (Zea mays): Non-toxic; growth inhibition (GI) [18]: Non-toxic; inhibition of growth at 75 g/ha (Digitaria sanguinalis [19]): > 80%; growth inhibition (GI) (Gossypium [20]): Non-toxic; inhibition at 360 h [21]: > 10%; growth inhibition (GI) (Glycine max [22]): Non-toxic; inhibition at 360 h [23]: > 10%; inhibition at 360 h [24]: > 10%; inhibition of growth at 75 g/ha (Digitaria sanguinalis [25]): > 80%; growth inhibition (GI) [26]: Non-toxic; inhibition at 360 h [27]: > 10%; inhibition at 360 h [28]: > 10%; growth inhibition (GI) (Glycine max [29]): Non-toxic; inhibition of growth at 75 g/ha (Chenopodium album [30]): > 80%; IC50 (Digitaria sanguinalis [31]): 2.5 g/ha; inhibition at 360 h [32]: > 10%; inhibition at 360 h [33]: > 10%; inhibition at 360 h [34]: > 10%; inhibition of growth at 75 g/ha (Amaranthus blitum [35]): > 80% |
